Screening results from PubChem.
AHR act: activates the human aryl hydrocarbon receptor. P35869. AHR-responsive luciferase reporter cells, luminescence. activation, % at 5 µM. hit rate 2.5% among 320,000. AID 2796; in the data active = activation above about 47%;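 also: 0% = vehicle wells and 100% = reference agonist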
STAT1 activator: STAT1 signaling activation; NIH 3T3 STAT1-luciferase reporter, IFN-gamma, luminescence; 100% = IFN-gamma alone, no compound; activation (% of control), % at 5.5 µM; hit rate 2.6% among 200,000;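 active = activation above the screen-wide mean activation plus 3 SD, cut at about 130% in these data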;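 also: raw ratio to IFN-gamma control signal so 100% means no change and 0% no light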
APP 5'UTR act: activates APP 5'UTR luciferase reporter | hit rate 1% among 190,000 | AID 1276 | SH-SY5Y APP 5'UTR luciferase reporter, luminescence; zero percent = DMSO vehicle wells | activation, % at 2 µM;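 active = activation above a set limit, based on mean plus 3 SD of controls, cut at about 140% in these data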
PERK inhibitor: inhibitors of human PERK kinase | inhibition, % at 5.6 µM | hit rate 0.17% among 220,000 | CHO PERK-DD fusion, SEAP luminescence translation reporter;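 active = inhibition above the mean inhibition of all tested compounds plus 3 SD, set separately per screening campaign, cut at about 2.9% in these data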;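 also: PERK kinase domain activated by AP20187 dimerizer at 100 nM; 0% = DMSO with dimerizer and 100% = rapamycin at 8.4 µM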
Target sequence (Q9NZJ5 whole entry, looked up, the tested form may be a part): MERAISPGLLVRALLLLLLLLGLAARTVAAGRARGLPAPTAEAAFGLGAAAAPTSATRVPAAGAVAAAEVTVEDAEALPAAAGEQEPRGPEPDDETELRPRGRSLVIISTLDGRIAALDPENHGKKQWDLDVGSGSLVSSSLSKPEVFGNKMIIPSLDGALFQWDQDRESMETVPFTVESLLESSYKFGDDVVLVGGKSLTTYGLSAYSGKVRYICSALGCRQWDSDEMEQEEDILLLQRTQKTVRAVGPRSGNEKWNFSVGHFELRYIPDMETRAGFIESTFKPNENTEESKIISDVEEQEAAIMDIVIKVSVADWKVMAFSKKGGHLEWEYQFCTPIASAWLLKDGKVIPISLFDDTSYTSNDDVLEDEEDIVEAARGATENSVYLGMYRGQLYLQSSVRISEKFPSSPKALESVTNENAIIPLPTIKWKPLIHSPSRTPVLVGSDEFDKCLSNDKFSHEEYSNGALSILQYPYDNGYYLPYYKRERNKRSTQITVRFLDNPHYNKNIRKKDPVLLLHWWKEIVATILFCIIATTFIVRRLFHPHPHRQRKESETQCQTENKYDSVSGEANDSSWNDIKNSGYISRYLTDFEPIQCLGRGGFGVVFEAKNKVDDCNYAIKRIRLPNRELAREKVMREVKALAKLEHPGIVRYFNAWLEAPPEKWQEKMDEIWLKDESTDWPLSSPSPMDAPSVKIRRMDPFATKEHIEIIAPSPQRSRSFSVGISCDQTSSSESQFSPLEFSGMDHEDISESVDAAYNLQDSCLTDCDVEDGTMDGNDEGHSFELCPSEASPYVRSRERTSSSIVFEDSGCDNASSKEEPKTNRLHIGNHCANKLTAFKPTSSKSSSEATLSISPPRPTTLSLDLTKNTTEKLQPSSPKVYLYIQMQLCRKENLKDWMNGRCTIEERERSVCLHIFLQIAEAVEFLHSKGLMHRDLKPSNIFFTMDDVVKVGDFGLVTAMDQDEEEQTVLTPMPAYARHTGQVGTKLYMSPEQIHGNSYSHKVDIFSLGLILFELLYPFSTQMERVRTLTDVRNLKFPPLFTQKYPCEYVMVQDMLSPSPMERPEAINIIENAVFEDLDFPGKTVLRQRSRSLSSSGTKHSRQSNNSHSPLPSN
MDM2 E3 inh: inhibitors of human Mdm2 E3 ubiquitin ligase | signal enhancement, % at 5 µM | hit rate 0.11% among 210,000 | Q00987 | cell-based MDM2 ubiquitination luciferase reporter, 2 h; 0 = plate control, 100 = twice control, blank-subtracted;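 active = signal enhancement of 30% or more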;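 also: luminescence tracks abundance of the self-degrading MDM2-luciferase fusion protein; higher signal means inhibition of MDM2 E3 ligase activity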
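Assay system: stable mammalian line carrying autodegrading MDM2–luciferase fusion reporter; Input: 2000 cells in each well; Compound dosing: single-point 5 µM; Schedule: 2 h compound exposure at 37 °C; Signal: SteadyLite luciferase luminescence after 15 min room-temperature reagent incubation; Evaluation: % luminescence enhancement versus blank-corrected plate control mean; Benchmarks: plate controls and plate blanks.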
NF-kB expr up: compounds increasing NF-kB expression in human neuronal cells; fold change at 12.5 µM; NF-kB reporter expression; active compounds read high; AID 1239; hit rate 1.6% among 190,000; in the data active = fold change above about 3.3
STAT1 act conf: confirmation of STAT1 signaling activators. shares compounds with STAT1 activator. hit rate 97% among 1,200. NIH 3T3 STAT1-luciferase reporter, IFN-gamma potentiation, luminescence; 100% = IFN-gamma EC80 alone, no compound. activation (% of control), % at 5.7 µM;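 active = activation above a set limit carried over from the earlier primary STAT1 screen, cut at about 140% in these data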;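 also: simple ratio to median IFN-gamma plus DMSO wells so 0% means no light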
NFkB act: activates NF-kappaB, counter-screen to STAT1 activators; HEK293T NF-kB luciferase reporter, TNF-alpha stimulated, luminescence; 100% = TNF-alpha with vehicle only; activation (% of control), % at 5.7 µM; hit rate 43% among 1,200; shares compounds with STAT1 activator;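 active = activation above the mean of solvent-only control wells plus 3 SD, set per campaign, cut at about 130% in these data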;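 also: TNF-alpha given at a submaximal dose yielding about 80% of full reporter signal; values are well signal over median control so 100% means no change and 0% no light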
STAT3 act STAT1c: counter-screen for STAT1 activators: human STAT3 activation | U3A cells STAT3-luciferase reporter, IL-6, luminescence; cells lack STAT1; 100 = IL-6 alone, no compound effect | hit rate 46% among 1,200 | activation (% of control), % at 5.7 µM | shares compounds with STAT1 activator;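 active = activation above the solvent-only control well mean plus 3 SD, set per plate batch, cut at about 110% in these data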;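 also: 0% = no luminescence and 100% = median IL-6 plus DMSO wells; higher means more STAT3 reporter activation so hits are non-selective activators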
AHR act confirm: human AHR activation, confirmation | human cells, AHR-responsive luciferase reporter, luminescence | hit rate 87% among 2,300 | activation, % at 9 µM | AID 2845 | shares compounds with AHR act; in the data active = activation above about 49%;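 also: HepG2 hepatoma cells carrying a DRE-driven firefly luciferase reporter; 0% = vehicle wells and 100% = reference agonist wells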
PXR act counter: activates human PXR in AHR activator counter-screen. cell-based PXR reporter, luciferase luminescence. shares compounds with AHR act. hit rate 88% among 2,300. activation, % at 11.6 µM; in the data active = activation above about 11%;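 also: human hepatoma DPX-2 cells expressing full-length human PXR; 0% = DMSO and 100% = reference agonist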
Active calls of the source: *; . = not tested or not shown. An excerpt weighted towards active compounds, which were near 4.5% of everything screened.

SMILES | AHR act | STAT1 activator | APP 5'UTR act | PERK inhibitor | MDM2 E3 inh | NF-kB expr up | STAT1 act conf | NFkB act | STAT3 act STAT1c | others
Cc1ccc2nc(-c3ccc(NC(=O)CN(c4ccccc4C)S(C)(=O)=O)cc3)sc2c1 | 8 | 153* | 195* | 1 | -12 | 3.9* | 218* | 130 | 109
Cc1ccc(NC(=S)c2nc3ccccc3[nH]2)c(C)c1 | 94* | 169* | 133 | -1 | -22 | 3.2 | 191* | 122 | 113* | AHR act confirm=84*
C/C(=N\Nc1nccnc1Cl)c1ccc(O)cc1 | 28 | . | . | . | . | . | . | . | .
O=c1c2ccccc2nc2n1CCC2 | 3 | 101 | -16 | 2 | -15 | 1 | . | . | .
Brc1ccccc1/C=N/Nc1ccc2ccccc2n1 | 94* | 158* | 119 | 1 | -2 | 9.4* | 191* | 120 | 146* | AHR act confirm=131*;PXR act counter=14*
O=C(NCCc1ccccc1)c1n[nH]c2ccccc12 | 101* | 164* | 88 | 2 | -27 | 3.4* | 184* | 130 | 104 | AHR act confirm=103*;PXR act counter=71*
c1ccc2nc3c(nc2c1)[nH]c1ccccc13 | 158* | 160* | 257* | 1 | -13 | 5.9* | 202* | 132 | 126* | AHR act confirm=158*;PXR act counter=14*
Cc1ccnc(NC(=O)Nc2ccc(Br)cc2Cl)c1 | 7 | 168* | 165* | 1 | -56 | 1.1 | 257* | 120 | 104
O=c1c2cc([N+](=O)[O-])ccc2nc(CN2CCN(c3ccccn3)CC2)n1-c1ccccc1F | 20 | 93 | 11 | 1 | -5 | 1.1 | . | . | .
CCc1cc2cc(C(=O)Nc3ccc(F)cc3)sc2s1 | -6 | 122 | 31 | 1 | . | 1.2 | . | . | .
CCOC(=O)c1c2ccccc2[n+]([O-])n1CCO | 17 | . | . | . | . | . | . | . | .
Nc1ccccc1C(=O)NNC(=O)C(=O)/C=C(\O)c1ccccc1 | 15 | . | . | 0 | -15 | . | . | . | .
O=C(Cc1ccccc1F)Nc1ccc(SC(F)F)cc1 | 11 | 162* | 153* | 1 | -5 | 5.3* | 169* | 128 | 127*
CCc1ccc(-c2cn3c(n2)SCC3)cc1 | -2 | 154* | 100 | 0 | -18 | 7.2* | 200* | 130 | 96
Cc1ccc(N=Cc2c(O)n(-c3nccs3)c(=O)c3ccccc23)cc1 | 2 | 107 | 8 | 0 | -9 | 0.44 | . | . | .
Cc1cccc(-n2ncc3c(N4CCC5(CC4)OCCO5)ncnc32)c1 | 14 | . | . | . | -6 | . | . | . | .
Cc1cccc(Nc2nc(NCC3CCCO3)nc(N)c2[N+](=O)[O-])c1 (stereo unspecified) | 8 | 97 | 15 | 1 | -12 | 0.75 | . | . | .
Cc1sc(NC(=O)c2oc3ccccc3c2C)c(C#N)c1C | 9 | 102 | 15 | 0 | -10 | 1.4 | . | . | .
Cc1ccc(NC(=O)Nc2cnc3ccccc3c2)cc1 | 93* | 181* | 198* | -1 | -10 | 3 | 193* | 129 | 111* | AHR act confirm=104*;PXR act counter=22*
COc1cccc(CNC(=O)c2ccccc2NC(=O)C2=C(C)OCCS2)c1 | 1 | . | . | . | . | . | . | . | .
O=C(CSc1nnc2ccccn12)c1ccc2c(c1)OCCO2 | 25 | 158* | 123 | 1 | -16 | 3.2 | 186* | 132 | 130*
CCOc1ccc(NC(=O)c2csc3c2CCCC3)cc1 | 146* | 171* | 127 | 0 | . | 3.9* | 198* | 139* | 104 | AHR act confirm=110*;PXR act counter=45*
Cc1c(C(=O)Nc2ccc(Br)cc2)cnn1C | 120* | 152* | 32 | 1 | -4 | 2.7 | 159* | 120 | 118* | AHR act confirm=136*;PXR act counter=23*
Cc1ccc(-c2cnn(-c3ccccc3)c2N)cc1 | 3 | . | . | . | . | . | . | . | .
CCN(CC)c1ccc(NC(=O)CCS(=O)(=O)c2ccc(Br)cc2)c(C)c1 | 1 | . | . | . | . | . | . | . | .
SMILES | AHR act | STAT1 activator | APP 5'UTR act | PERK inhibitor | MDM2 E3 inh | NF-kB expr up | STAT1 act conf | NFkB act | STAT3 act STAT1c | others
Cc1ccc(/C=N/Nc2nc3ccccc3[nH]2)s1 | 109* | 157* | 135* | 0 | -9 | 3.8* | 190* | 149* | 121* | AHR act confirm=143*;PXR act counter=30*
Clc1ccc(-n2nnc(-c3cccnc3)n2)cc1Cl | 112* | 159* | 51 | 2 | . | 2.3 | 149* | 125 | 108 | AHR act confirm=135*;PXR act counter=38*
O=C(NCCCO)c1nc2ccccc2s1 | 8 | 108 | -5 | 0 | 3 | 1 | . | . | .
CC(=O)c1c(C)nc(-c2ccc(Cl)cc2)nc1N | 92* | 152* | 116 | 0 | 1 | 1.1 | 175* | 140* | 146* | AHR act confirm=130*;PXR act counter=33*
c1ccc(Nc2nc(-c3ccccn3)cs2)cc1 | 116* | 158* | 205* | -1 | -34 | 7.5* | 226* | 150* | 126* | AHR act confirm=53*
COCCNc1nnc(SCC(=O)NC2CCCCC2)s1 | 1 | . | . | . | . | . | . | . | .
COC(=O)c1ccc(/C=C(\C#N)c2ccccn2)cc1 | 0 | 204* | 148* | 1 | -8 | 7* | 225* | 158* | 107
CC(=O)Nc1ccc(N=Nc2c(C)[nH]n(C(N)=S)c2=O)cc1 | 5 | 126 | 5 | 1 | -18 | 1.5 | . | . | .
CN(CC12CC3CC(CC(C3)C1)C2)C(=O)c1ccco1 | -2 | . | . | . | . | . | . | . | .
O=C(Nc1nc(-c2cccs2)cs1)c1ccc(Cl)cc1 | 129* | 119 | 19 | 1 | -10 | 1.6 | . | . | . | AHR act confirm=123*;PXR act counter=36*
CC(=O)c1c(C)[nH]c(C(=O)OCC(=O)NCCc2ccc(F)cc2)c1C | 25 | 93 | 13 | 1 | -3 | 0.97 | . | . | .
CNc1oc(/C=C/c2ccccc2)nc1C#N | 136* | 154* | 112 | 1 | -2 | 5.3* | 167* | 136* | 104 | AHR act confirm=112*;PXR act counter=18*
CN(C)C=Nc1ccc2nn(-c3ccccc3)nc2c1 | 109* | 165* | 79 | 0 | -7 | 5.6* | 186* | 134* | 109 | AHR act confirm=117*;PXR act counter=17*
Cc1cc(C(=O)Nc2ccc3c(c2)OCO3)cs1 | 130* | 157* | 178* | 0 | -22 | 4.5* | 168* | 122 | 119* | AHR act confirm=90*;PXR act counter=43*
